Active and inactive are the calls of the source. No cut-off for these calls is given here.
Experiments:
[1] = biological target: T1, Prostaglandin G/H synthase 1 (Ovis aries) (UniProt P05979); assay: Inhibition of purified ovine COX-1 assessed as residual activity by measuring formation of 12-HHT from arachidonic acid preincubated at 10 uM for 5 mins before substrate addition measured after 5 mins by HPLC analysis relative to control; values are per cent of control
T1 sequence (whole entry): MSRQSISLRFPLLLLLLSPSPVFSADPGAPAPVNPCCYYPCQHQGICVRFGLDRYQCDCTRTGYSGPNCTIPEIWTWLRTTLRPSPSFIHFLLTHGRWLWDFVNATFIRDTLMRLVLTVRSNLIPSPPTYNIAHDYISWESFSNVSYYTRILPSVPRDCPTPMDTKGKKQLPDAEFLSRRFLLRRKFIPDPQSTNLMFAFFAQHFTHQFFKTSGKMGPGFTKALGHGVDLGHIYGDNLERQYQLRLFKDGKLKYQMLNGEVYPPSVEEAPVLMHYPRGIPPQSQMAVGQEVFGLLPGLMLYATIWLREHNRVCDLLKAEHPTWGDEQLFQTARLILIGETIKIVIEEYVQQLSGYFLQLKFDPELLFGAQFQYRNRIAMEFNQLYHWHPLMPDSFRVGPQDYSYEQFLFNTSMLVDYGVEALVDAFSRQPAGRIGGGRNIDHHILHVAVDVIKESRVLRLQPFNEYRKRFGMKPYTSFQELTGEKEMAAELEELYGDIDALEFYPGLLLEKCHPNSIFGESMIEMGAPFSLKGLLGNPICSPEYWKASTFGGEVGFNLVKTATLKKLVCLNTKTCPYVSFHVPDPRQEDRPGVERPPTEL

[2] = biological target: T2, Polyunsaturated fatty acid lipoxygenase ALOX12 (Homo sapiens, UniProt P18054); assay: Inhibition of 12-LO in human neutrophils
T2 sequence (P18054 whole entry): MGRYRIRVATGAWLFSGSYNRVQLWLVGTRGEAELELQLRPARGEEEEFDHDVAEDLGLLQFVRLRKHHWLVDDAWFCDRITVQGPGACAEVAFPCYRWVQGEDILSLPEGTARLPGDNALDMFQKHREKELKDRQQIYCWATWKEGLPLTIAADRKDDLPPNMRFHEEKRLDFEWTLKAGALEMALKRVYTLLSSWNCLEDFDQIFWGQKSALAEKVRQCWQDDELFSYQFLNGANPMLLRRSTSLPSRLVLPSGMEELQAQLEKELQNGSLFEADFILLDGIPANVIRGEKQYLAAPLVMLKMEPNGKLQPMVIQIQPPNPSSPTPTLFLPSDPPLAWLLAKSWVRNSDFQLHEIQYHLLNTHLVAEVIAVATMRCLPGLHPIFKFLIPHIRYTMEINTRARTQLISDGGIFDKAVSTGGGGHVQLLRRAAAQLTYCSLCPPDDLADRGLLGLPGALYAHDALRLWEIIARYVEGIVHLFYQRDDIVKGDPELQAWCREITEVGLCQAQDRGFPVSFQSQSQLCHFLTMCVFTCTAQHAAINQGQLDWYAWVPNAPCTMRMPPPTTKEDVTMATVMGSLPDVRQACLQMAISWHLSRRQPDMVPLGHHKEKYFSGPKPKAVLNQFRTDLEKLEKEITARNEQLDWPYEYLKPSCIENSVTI

[3] = biological target: T3, Prostaglandin E synthase (Homo sapiens) (UniProt O14684); assay: (§1) Inhibition of mPGES1-mediated PGE2 formation in LPS-stimulated human monocytes preincubated for 15 mins before arachidonic acid substrate addition measured after 30 mins by UPLC-MS/MS analysis; assay type: cell-based
T3 sequence (whole entry): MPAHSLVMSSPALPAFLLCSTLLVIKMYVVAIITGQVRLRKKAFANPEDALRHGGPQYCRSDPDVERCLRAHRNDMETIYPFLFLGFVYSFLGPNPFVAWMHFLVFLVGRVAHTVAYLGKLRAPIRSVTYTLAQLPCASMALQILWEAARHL
Outline: (§2)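 Fresh human monocytes (adherence-isolated, >85% CD14+; 5 × 10⁶/well) primed with LPS 1 μg/mL for 24 h. Washed, 15 min preincubation, then 2.5 μM A23187 plus 20 μM arachidonic acid for 30 min. Eicosanoids extracted and measured by UPLC-MS/MS, normalized to PGB1 as relative intensities. Two to three independent experiments.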

[4] = biological target: T4, Prostaglandin E synthase (Homo sapiens, UniProt O14684); assay: as §1; assay type: cell-based
T4 sequence (O14684 whole entry): T3 sequence (whole entry)
Outline: as §2

[5] = biological target: T5, Prostaglandin G/H synthase 2 (Homo sapiens, UniProt P35354); assay: Inhibition of COX2-mediated PGD2 formation in LPS-stimulated human monocytes preincubated for 15 mins before arachidonic acid substrate addition measured after 30 mins by UPLC-MS/MS analysis; assay type: cell-based
T5 sequence (P35354 whole entry): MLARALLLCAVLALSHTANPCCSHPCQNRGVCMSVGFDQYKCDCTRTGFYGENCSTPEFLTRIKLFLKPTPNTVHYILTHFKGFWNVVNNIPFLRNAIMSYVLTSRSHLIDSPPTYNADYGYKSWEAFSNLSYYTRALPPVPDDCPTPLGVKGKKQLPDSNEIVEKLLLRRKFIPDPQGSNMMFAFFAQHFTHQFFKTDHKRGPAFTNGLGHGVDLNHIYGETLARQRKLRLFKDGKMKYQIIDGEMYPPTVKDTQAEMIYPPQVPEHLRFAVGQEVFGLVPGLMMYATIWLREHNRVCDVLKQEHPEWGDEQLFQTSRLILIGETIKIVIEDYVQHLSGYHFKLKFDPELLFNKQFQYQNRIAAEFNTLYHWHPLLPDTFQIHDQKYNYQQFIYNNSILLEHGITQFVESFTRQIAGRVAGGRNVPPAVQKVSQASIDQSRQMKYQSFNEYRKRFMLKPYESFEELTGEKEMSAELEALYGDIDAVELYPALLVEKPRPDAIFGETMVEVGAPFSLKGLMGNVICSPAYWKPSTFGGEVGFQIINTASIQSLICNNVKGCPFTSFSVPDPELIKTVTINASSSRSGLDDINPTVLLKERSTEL

[6] = test system: Mus musculus; assay: Antiinflammatory activity in zymosan-induced peritonitis CD1 mouse model assessed as suppression of MPO activity at 10 mg/kg, ip administered 30 mins before challenge measured 4 hrs post zymosan challenge relative to control; assay type: functional; conditions: route intraperitoneal
Outline: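 In male CD-1 mice (n = 5−11 per group), dose was given ip in 2% DMSO/saline 30 min before ip zymosan (2 mg/mL, 0.5 mL). Lavage 4 h later. Pelleted exudate cells disrupted; supernatant mixed with 0.167 mg/mL o-dianisidine and 0.0005% H2O2 in PBS, read kinetically by absorbance. U/mL from human neutrophil MPO calibration; % inhibition vs vehicle.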

Row | Compound | residual activity [1] [%] | IC50 [2] [µM] | inhibition [3] | IC50 [4] [µM] | also measured
1 | COc1cc(/C=C/C(=O)CC(=O)/C=C/c2cc(CC=C(C)C)c(O)c(OC)c2)cc(CC=C(C)C)c1O | 80.2 |  |  |  | 
2 | COc1cc(/C=C/c2cc(-c3ccc(O)c(OC)c3)[nH]n2)ccc1O |  | 7.7 | Active |  | 
3 | COc1cc(/C=C/C(=O)/C=C/c2cc(CC=C(C)C)c(O)c(OC)c2)cc(CC=C(C)C)c1O | 78.7 |  |  |  | 
4 | COc1cc(/C=C/c2cc(/C=C/c3cc(CC=C(C)C)c(O)c(OC)c3)[nH]n2)cc(CC=C(C)C)c1O |  |  |  | > 10 | IC50 [5]: > 10 µM; inhibition in vivo at 10 mg/kg [6]: 39%

More lines, main results first:

Row | residual activity [1] [%] | IC50 [2] [µM] | inhibition [3] | IC50 [4] [µM] | Compound | also measured
5 |  |  |  | 1.2 | COc1cc(/C=C/C(=O)CC(=O)/C=C/c2ccc(O)c(OC)c2)ccc1O [CURCUMIN] | 
6 |  | 7.3 | Active |  | COc1cc(/C=C/c2cc(/C=C/c3ccc(O)c(OC)c3)[nH]n2)ccc1O [CURCUMIN PYRAZOLE] | 

Source: ChEMBL document CHEMBL3286393 (J Med Chem, 2014)
